The nature of series [1]: Apparent volume of distribution in male Sprague-Dawley rat at 5 mg/kg, iv measured for 24 hrs by LC-MS/MS analysis. It is filed as ADME, organism-based. The note with it: in vivo, read-out: Vz. An outline of the steps: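 Sprague-Dawley rats, single intravenous or oral dose. Parameters (half-life, AUC, bioavailability) reported in a supplementary table.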
The test system of series [2] is ALK tyrosine kinase receptor (Homo sapiens), Q9UM73 [L1196M]. As to the kind of experiment: Inhibition of ALK L1196M mutant (unknown origin) assessed as remaining activity at 1 uM by Kinome scan method relative to control. An outline of the steps: (§1)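 Active-site-dependent competition-binding (KINOMEscan) panel of 468 kinases, test compound at 1 μM (from a 10 mM DMSO stock). Read-out is ctrl% = (test signal − positive control signal)/(negative control signal − positive control signal) × 100. DMSO is the negative control (100%) and a control compound is the positive control (0%). Lower ctrl% means tighter binding.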

Series [3] concerns the target Serine/threonine-protein kinase 17A (Homo sapiens) (UniProt Q9UEE5). As to the kind of experiment: Inhibition of DRAK1 (unknown origin) assessed as remaining activity at 1 uM by Kinome scan method relative to control.
Series [4] has as its target Muscle, skeletal receptor tyrosine-protein kinase (Homo sapiens) (UniProt O15146). As to the kind of experiment: Inhibition of MUSK (unknown origin) assessed as remaining activity at 1 uM by Kinome scan method relative to control.
Series [5] deals with Peripheral plasma membrane protein CASK (Homo sapiens) (UniProt O14936). As to the kind of experiment: Inhibition of CASK (unknown origin) assessed as remaining activity at 1 uM by Kinome scan method relative to control. An outline of the steps:
(§2)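 Active-site-dependent competition-binding profiling (KINOMEscan) at 1 μM against a 468-kinase panel; compound supplied from a 10 mM DMSO stock. Read-out is ctrl% = (test signal − positive control signal)/(negative control signal − positive control signal) × 100. DMSO is the negative control (100%) and a control compound the positive control (0%). Lower ctrl% means tighter binding.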

Series [6] relates to Mast/stem cell growth factor receptor Kit (Homo sapiens), P10721 [V559D]. Put plainly: Inhibition of KIT V559D mutant (unknown origin) assessed as remaining activity at 1 uM by Kinome scan method relative to control.
Sequence of Mast/stem cell growth factor receptor Kit (Homo sapiens), P10721 [V559D] (P10721 whole entry V559D): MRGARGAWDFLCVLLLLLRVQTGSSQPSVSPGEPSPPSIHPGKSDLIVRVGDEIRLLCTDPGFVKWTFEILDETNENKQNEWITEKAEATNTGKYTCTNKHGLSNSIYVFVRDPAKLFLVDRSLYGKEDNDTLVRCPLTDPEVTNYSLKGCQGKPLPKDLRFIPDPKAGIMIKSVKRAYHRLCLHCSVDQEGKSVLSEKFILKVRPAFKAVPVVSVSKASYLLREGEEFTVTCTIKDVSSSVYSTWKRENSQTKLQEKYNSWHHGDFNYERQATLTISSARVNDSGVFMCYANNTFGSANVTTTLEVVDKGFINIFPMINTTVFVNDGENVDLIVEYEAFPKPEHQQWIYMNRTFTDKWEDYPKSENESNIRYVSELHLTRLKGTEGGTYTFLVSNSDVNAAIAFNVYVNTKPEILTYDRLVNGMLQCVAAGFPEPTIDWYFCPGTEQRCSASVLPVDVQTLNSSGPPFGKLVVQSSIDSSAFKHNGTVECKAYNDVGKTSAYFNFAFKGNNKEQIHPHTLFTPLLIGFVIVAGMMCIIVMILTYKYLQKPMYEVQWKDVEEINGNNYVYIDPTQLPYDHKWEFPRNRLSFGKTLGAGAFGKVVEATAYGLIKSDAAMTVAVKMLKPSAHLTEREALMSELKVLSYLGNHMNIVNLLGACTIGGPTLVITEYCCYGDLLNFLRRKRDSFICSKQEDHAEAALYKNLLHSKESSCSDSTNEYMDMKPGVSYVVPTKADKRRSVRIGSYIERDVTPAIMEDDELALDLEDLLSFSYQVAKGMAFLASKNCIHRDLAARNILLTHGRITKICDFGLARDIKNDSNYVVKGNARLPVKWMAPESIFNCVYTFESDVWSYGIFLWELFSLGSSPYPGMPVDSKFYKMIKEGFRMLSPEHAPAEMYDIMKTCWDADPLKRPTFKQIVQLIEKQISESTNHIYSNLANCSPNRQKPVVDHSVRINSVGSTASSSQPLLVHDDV
Series [7] concerns the target MAP kinase-activated protein kinase 2 (Homo sapiens) (UniProt P49137). Put plainly: Inhibition of MAPKAPK2 (unknown origin) assessed as remaining activity at 1 uM by Kinome scan method relative to control.
Series [8] deals with Tyrosine-protein kinase ABL1 (Homo sapiens), P00519 [H396P]. As to the kind of experiment: Inhibition of ABL1 H396P mutant (unknown origin) assessed as remaining activity at 1 uM by Kinome scan method relative to control. An outline of the steps: as §1
In series [9] the target is Receptor tyrosine-protein kinase erbB-3 (Homo sapiens) (UniProt P21860). Put plainly: Inhibition of ERBB3 (unknown origin) assessed as remaining activity at 1 uM by Kinome scan method relative to control.
Sequence of Receptor tyrosine-protein kinase erbB-3 (Homo sapiens) (P21860 whole entry): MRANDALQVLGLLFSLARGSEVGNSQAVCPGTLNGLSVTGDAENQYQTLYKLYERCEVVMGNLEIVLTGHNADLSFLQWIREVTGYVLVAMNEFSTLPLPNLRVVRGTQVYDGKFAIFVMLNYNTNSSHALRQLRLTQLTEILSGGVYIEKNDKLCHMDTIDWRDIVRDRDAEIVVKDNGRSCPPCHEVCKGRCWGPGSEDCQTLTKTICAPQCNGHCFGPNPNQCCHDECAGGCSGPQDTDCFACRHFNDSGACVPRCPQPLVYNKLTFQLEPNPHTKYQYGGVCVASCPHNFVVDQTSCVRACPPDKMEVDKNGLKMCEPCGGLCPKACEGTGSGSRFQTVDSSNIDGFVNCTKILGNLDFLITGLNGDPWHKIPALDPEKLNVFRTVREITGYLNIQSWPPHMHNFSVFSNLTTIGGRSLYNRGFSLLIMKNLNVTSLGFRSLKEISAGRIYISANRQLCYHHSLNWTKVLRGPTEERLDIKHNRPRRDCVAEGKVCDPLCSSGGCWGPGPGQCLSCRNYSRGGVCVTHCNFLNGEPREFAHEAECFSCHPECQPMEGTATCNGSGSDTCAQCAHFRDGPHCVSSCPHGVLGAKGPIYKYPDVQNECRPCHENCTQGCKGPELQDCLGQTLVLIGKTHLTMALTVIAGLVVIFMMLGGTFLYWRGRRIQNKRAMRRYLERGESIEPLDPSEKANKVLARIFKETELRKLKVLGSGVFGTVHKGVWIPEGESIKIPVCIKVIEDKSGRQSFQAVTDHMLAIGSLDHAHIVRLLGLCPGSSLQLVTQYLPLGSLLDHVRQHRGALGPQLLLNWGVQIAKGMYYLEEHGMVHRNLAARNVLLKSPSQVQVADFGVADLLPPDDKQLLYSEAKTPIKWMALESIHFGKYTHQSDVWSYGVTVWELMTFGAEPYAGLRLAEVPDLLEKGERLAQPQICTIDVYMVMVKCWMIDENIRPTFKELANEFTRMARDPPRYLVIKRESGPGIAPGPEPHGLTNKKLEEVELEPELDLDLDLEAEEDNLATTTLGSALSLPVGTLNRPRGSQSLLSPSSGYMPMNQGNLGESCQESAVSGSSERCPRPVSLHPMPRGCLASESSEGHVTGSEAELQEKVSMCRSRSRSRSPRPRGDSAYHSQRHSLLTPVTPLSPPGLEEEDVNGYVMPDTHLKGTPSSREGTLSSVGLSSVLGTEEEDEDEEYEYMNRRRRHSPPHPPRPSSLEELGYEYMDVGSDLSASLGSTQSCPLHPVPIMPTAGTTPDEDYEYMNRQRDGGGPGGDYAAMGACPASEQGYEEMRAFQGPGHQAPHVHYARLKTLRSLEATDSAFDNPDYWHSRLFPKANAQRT
Series [10] addresses Ribosomal protein S6 kinase beta-1 (Homo sapiens) (UniProt P23443). As to the kind of experiment: Inhibition of S6K1 (unknown origin) assessed as remaining activity at 1 uM by Kinome scan method relative to control.
In series [11] the test system is Receptor-type tyrosine-protein kinase FLT3 (Homo sapiens), P36888 [K663Q]. Put plainly: Inhibition of FLT3 K663Q mutant (unknown origin) assessed as remaining activity at 1 uM by Kinome scan method relative to control.
Series [12] concerns the target Casein kinase II subunit alpha (Homo sapiens) (UniProt P68400). As to the kind of experiment: Inhibition of CSNK2A1 (unknown origin) assessed as remaining activity at 1 uM by Kinome scan method relative to control. An outline of the steps: as §2
In series [13] the test system is Mus musculus. As to the kind of experiment: Protection against APAP induced liver injury in mouse assessed as continual expansion of centrilobular necrotic lesions at 1 mg/kg, ip administered at 2.5 hrs by TUNEL staining. It is filed as functional, organism-based.
The target in series [14] is Macrophage colony-stimulating factor 1 receptor (Homo sapiens) (UniProt P07333). Put plainly: Inhibition of CSF1R-autoinhibited (unknown origin) assessed as remaining activity at 1 uM by Kinome scan method relative to control. An outline of the steps:
as §2

Series [15] addresses Mitogen-activated protein kinase 13 (Homo sapiens) (UniProt O15264). Put plainly: Inhibition of P38delta (unknown origin) assessed as remaining activity at 1 uM by Kinome scan method relative to control.
The target of series [16] is Calcium/calmodulin-dependent protein kinase type 1G (Homo sapiens) (UniProt Q96NX5). As to the kind of experiment: Inhibition of CAMK1G (unknown origin) assessed as remaining activity at 1 uM by Kinome scan method relative to control. An outline of the steps:
as §2

In series [17] the target is Rho-associated protein kinase 1 (Homo sapiens) (UniProt Q13464). As to the kind of experiment: Inhibition of ROCK1 (unknown origin) assessed as remaining activity at 1 uM by Kinome scan method relative to control. An outline of the steps:
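KINOMEscan active-site competition binding assay at 1 μM against 468 kinases. Ctrl% = (test − positive control)/(negative control DMSO − positive control) × 100; lower values mean tighter binding.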

Series [18] can be described thus: Acute toxicity in mouse assessed as increase in BrdU-positive cells at 1 mg/kg,ip administrated once a daily for 3 weeks by H and E staining based immunohistochemical analysis relative to control. It is filed as organism-based, Liver. The following applies: in vivo, 504 h. An outline of the steps:
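Postnatal mice dosed from 10 days of age with vehicle or 1 mg/kg once per day for 21 days (3 weeks). Vehicle is 0.1% citric acid aqueous solution containing 20% Kolliphor HS 15. Liver sections stained with H&E and by IHC for CK19 and BrdU, with positive cells quantified (n = 3). Liver/body weight ratio recorded (n = 4). Values are means ± SD versus vehicle, Student's t test.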

In series [19] the target is Serine/threonine-protein kinase VRK2 (Homo sapiens) (UniProt Q86Y07). As to the kind of experiment: Inhibition of VRK2 (unknown origin) assessed as remaining activity at 1 uM by Kinome scan method relative to control.
Sequence of Serine/threonine-protein kinase VRK2 (Homo sapiens) (Q86Y07 whole entry): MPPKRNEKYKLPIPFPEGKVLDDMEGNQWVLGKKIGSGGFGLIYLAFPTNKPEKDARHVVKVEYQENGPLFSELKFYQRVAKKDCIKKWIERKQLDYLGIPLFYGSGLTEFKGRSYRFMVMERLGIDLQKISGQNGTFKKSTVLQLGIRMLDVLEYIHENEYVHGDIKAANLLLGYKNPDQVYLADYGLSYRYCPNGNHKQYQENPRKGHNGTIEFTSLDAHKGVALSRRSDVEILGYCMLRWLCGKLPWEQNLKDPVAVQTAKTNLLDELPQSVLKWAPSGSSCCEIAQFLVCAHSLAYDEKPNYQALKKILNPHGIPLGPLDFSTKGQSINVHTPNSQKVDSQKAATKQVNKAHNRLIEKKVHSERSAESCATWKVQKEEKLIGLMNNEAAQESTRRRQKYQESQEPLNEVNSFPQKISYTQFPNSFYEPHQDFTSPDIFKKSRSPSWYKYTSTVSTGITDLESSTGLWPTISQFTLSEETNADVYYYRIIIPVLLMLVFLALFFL
The target in series [20] is Tyrosine-protein kinase receptor Tie-1 (Homo sapiens) (UniProt P35590). As to the kind of experiment: Inhibition of TIE1 (unknown origin) assessed as remaining activity at 1 uM by Kinome scan method relative to control.
Sequence of Tyrosine-protein kinase receptor Tie-1 (Homo sapiens) (P35590 whole entry): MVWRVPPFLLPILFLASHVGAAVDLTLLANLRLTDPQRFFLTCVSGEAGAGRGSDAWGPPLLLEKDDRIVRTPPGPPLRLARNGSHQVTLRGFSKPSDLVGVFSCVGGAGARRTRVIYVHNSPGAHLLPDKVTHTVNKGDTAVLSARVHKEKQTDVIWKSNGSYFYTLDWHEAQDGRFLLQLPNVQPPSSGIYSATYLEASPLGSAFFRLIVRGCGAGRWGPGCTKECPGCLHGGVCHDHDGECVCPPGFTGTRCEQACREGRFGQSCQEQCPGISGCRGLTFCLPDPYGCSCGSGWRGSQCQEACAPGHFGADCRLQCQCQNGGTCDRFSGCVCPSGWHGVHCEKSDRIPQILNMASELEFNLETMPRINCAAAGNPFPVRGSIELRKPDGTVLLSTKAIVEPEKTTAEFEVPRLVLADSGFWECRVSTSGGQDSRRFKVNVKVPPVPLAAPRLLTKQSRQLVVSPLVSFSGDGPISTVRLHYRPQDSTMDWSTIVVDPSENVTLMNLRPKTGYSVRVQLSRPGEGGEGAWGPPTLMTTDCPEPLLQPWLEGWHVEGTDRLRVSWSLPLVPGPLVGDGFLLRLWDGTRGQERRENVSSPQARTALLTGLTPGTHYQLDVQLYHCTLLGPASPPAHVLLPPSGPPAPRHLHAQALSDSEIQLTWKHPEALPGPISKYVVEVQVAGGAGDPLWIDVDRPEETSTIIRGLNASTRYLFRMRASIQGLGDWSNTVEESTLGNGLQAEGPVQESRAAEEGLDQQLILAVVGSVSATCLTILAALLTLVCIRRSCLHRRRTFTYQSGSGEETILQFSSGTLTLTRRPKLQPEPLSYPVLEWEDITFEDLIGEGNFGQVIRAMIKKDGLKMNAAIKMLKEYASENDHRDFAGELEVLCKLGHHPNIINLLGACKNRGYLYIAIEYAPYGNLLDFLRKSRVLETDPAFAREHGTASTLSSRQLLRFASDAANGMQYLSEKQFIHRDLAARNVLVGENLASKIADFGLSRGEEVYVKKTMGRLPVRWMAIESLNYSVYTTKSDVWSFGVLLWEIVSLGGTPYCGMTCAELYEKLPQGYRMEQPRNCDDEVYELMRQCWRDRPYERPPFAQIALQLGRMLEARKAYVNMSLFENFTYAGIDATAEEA
In series [21] the test system is Mus musculus. As to the kind of experiment: Protection against APAP induced liver injury in mouse assessed as continual expansion of centrilobular necrotic lesions at 1 mg/kg, ip administered at 2.5 hrs by H&E staining. It is filed as functional, organism-based.
For series [22], the target named is Serine/threonine-protein kinase 36 (Homo sapiens) (UniProt Q9NRP7). Put plainly: Inhibition of STK36 (unknown origin) assessed as remaining activity at 1 uM by Kinome scan method relative to control.

Calls of active or inactive are those of the source. The rule behind the calls is not given here.

Sequence of Muscle, skeletal receptor tyrosine-protein kinase (Homo sapiens) (O15146 whole entry): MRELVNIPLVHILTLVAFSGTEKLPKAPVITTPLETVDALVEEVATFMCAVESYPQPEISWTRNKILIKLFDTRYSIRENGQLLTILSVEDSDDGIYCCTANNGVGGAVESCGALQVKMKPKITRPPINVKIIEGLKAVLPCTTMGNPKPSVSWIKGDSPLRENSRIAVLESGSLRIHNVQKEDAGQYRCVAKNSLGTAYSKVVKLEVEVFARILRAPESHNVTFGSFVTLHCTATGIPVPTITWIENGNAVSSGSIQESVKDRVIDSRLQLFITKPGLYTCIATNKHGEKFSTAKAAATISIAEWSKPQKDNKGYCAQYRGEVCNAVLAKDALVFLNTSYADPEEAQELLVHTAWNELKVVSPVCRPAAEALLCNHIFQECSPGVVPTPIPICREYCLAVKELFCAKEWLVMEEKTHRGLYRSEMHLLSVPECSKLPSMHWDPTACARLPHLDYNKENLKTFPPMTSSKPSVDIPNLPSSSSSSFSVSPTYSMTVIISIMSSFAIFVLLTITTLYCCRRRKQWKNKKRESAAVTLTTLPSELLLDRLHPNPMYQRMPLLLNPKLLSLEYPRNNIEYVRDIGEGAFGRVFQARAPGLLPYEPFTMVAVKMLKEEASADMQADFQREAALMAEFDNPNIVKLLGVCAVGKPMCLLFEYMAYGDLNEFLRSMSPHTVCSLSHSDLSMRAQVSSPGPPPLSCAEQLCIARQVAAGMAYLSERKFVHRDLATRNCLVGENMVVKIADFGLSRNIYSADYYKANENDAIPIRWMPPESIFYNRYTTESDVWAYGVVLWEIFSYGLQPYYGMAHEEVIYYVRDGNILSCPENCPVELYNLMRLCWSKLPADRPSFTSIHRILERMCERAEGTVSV

`CN1C(=O)c2sccc2N(C)c2nc(Nc3ccc(S(N)(=O)=O)cc3)ncc21`: in [1], the Vd turned out to be 7.1 L/kg. Besides, the Activity was 100% in series [2]; 100% in [3]; 100% in series [4]; 78% in series [5]; 97% in [6]; 91% in series [7]. In addition, the Activity in [8] worked out at 11%; in series [9], 98%; in [10], 100%; in series [11], 87%; in series [12], 94%; in [14], 87%. Also, the Activity in [15] is 94%; in [16], 100%; in series [17], 89%; in series [18], 15%; in series [19] it was 85%; in series [20] it was 100%. The Activity in series [22] worked out at 100%. Besides, the outcome in [13] and in [21] was Active.

(Values after ChEMBL document CHEMBL5705905, “Pharmacological targeting of kinases MST1 and MST2 augments tissue repair and regeneration” (Sci Transl Med, 2016).)
